Legend:
[1] = LogD value was determined; type: physicochemical; settings: octanol/water
Outline: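 log D determined by an HPLC method.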

[2] = target: Metabotropic glutamate receptor 5 (Rattus norvegicus, UniProt P31424); experiment: Tested for displacement of [3H]3-methoxy-5-(pyridin-2-ylethynyl) pyridine from Metabotropic glutamate receptor 5 in rat cortical membrane; type: cell membranes
Outline: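 Rat cortical membranes; displacement of [3H]-3-methoxy-5-(pyridin-2-ylethynyl)pyridine bound to native mGlu5. Geometric mean with standard deviation and number of replicates.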

[3] = target: Metabotropic glutamate receptor 5 (Homo sapiens, UniProt P41594); experiment: Tested in vitro against human recombinant Metabotropic glutamate receptor 5 stably expressed in LtK cells by [Ca2+] flux assay using glutamate as agonist
[4] = system: Rattus norvegicus; experiment: (§1) Amount in vivo in rat plasma after intraperitoneal dose of 3 mg/Kg; type: ADME, organism-based; settings: ip, read-out: Plasma level
Outline: (§2)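 Rats given 3 mg/kg ip; brain (hippocampus) and plasma drug levels measured 1 h after dosing. Mean ± SEM, n = rats per group.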

[5] = system: Rattus norvegicus; experiment: Amount in vivo in rat brain after intraperitoneal dose of 3 mg/Kg; type: ADME, organism-based; settings: ip, read-out: Brain level; outline: as §2
[6] = target: Metabotropic glutamate receptor 1 (Homo sapiens, UniProt Q13255); experiment: Tested for in vitro antagonistic activity against Metabotropic glutamate receptor 1; type: functional
Outline: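 Ca2+ flux assay at mGlu1a, with compounds tested in both agonist and antagonist modes. Initial screen at 10 µM; concentration-response curves generated where inhibition was seen.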

[7] = target: T1, Amine oxidase [flavin-containing] A (Mus musculus, UniProt Q64133); experiment: Tested for in vitro antagonistic activity against Monoamine oxidase A; type: functional
T1 sequence (Q64133 whole entry): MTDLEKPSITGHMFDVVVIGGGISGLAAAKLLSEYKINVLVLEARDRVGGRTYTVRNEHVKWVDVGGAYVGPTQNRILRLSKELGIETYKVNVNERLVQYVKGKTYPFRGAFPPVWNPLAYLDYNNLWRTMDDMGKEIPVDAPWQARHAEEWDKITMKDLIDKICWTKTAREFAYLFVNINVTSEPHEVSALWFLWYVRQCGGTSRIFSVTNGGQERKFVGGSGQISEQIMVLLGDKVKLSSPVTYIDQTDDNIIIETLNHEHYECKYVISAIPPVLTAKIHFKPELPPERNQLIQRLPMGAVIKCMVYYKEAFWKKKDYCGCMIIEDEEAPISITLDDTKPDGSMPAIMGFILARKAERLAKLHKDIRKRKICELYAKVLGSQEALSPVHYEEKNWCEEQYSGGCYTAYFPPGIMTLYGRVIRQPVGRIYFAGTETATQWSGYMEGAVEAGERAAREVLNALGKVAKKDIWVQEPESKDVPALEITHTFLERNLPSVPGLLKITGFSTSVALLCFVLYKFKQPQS
Outline: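 Displacement of [125I]RTI-55 binding at MAOA. IC50 given with range in parentheses. Initial screen at 10 µM, followed by concentration-response curves where inhibition was detected.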

[8] = target: T2, Glutamate receptor ionotropic, NMDA 2B (Homo sapiens, UniProt Q05586+Q13224); experiment: Tested for in vitro antagonistic activity against recombinant human N-methyl-D-aspartate glutamate receptor 2B; type: functional
Outline: (§3)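 Cell line stably expressing recombinant human NR1A/2B NMDA receptors. Inhibition of NMDA/glycine-evoked rise in intracellular Ca2+. Six-point concentration-response curve with 8-22 cells per concentration.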

[9] = system: Rattus norvegicus; experiment: In vivo intraperitoneal effective dose to block fear conditioning in rats was determined by FPS (fear potentiated startle) model of anxiety; type: functional; settings: ip
Outline: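 Fear-potentiated startle anxiety model in rats. Compound given ip and measurement taken 1 h after administration. 8 rats/group. ED50 reported as mean, with ED50 values from individual experiments (95% confidence interval).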

[10] = system: Rattus norvegicus; experiment: Amount in vivo in rat cerebrospinal fluid (CSF) after oral dose of 30 mg/Kg; settings: read-out: CSF levels
[11] = as §1; type: ADME, organism-based; settings: ip, read-out: Plasma level; outline: as §2
[12] = target: T1, Amine oxidase [flavin-containing] A; experiment: Tested for in vitro antagonistic activity against Monoamine oxidase; type: functional
Outline: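 Radioligand displacement of [125I]RTI-55 ([125I]methyl (1R,2S,3S,5S)-3-(4-iodophenyl)-8-methyl-8-azabicyclo[3.2.1]octane-2-carboxylate) from MAO-A. Compounds were first screened at 10 µM.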

[13] = target: T2, Glutamate receptor ionotropic, NMDA 2B; experiment: Tested for in vitro antagonistic activity against human N-methyl-D-aspartate glutamate receptor 2B; type: functional; outline: as §3

Metabotropic glutamate receptor 5 (Homo sapiens, UniProt P41594), sequence (P41594 whole entry): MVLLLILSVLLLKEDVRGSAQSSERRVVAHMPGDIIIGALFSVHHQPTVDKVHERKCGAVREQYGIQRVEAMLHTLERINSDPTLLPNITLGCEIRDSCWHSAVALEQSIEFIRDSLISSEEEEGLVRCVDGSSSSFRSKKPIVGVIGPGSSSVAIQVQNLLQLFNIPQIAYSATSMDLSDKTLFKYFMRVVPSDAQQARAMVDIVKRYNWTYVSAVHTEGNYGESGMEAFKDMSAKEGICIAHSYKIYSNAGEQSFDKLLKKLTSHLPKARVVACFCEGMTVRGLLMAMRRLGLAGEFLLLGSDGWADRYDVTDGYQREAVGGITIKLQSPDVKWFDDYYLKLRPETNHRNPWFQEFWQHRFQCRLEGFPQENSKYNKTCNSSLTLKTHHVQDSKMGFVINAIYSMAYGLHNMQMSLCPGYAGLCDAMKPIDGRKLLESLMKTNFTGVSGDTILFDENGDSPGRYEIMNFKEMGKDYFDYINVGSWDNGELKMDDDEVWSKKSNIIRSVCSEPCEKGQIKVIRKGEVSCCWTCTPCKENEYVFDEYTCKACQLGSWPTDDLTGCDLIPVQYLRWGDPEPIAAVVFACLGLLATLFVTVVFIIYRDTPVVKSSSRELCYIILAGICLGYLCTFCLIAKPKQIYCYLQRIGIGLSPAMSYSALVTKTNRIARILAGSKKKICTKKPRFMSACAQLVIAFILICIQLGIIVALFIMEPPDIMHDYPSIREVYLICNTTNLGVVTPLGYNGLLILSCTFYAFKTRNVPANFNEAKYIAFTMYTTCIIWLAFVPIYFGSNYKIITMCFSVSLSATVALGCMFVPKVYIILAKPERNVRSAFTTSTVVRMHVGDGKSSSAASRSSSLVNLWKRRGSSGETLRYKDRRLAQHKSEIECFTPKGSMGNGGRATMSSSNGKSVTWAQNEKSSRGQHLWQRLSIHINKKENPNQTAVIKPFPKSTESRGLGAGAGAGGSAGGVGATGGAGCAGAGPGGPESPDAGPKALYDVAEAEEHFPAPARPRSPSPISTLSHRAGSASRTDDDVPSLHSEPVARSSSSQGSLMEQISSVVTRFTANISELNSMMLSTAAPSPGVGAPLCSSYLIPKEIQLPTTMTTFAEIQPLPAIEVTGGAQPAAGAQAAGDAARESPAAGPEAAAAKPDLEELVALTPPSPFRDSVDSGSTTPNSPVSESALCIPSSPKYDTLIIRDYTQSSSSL
Metabotropic glutamate receptor 5 (Rattus norvegicus, UniProt P31424), sequence (P31424 whole entry): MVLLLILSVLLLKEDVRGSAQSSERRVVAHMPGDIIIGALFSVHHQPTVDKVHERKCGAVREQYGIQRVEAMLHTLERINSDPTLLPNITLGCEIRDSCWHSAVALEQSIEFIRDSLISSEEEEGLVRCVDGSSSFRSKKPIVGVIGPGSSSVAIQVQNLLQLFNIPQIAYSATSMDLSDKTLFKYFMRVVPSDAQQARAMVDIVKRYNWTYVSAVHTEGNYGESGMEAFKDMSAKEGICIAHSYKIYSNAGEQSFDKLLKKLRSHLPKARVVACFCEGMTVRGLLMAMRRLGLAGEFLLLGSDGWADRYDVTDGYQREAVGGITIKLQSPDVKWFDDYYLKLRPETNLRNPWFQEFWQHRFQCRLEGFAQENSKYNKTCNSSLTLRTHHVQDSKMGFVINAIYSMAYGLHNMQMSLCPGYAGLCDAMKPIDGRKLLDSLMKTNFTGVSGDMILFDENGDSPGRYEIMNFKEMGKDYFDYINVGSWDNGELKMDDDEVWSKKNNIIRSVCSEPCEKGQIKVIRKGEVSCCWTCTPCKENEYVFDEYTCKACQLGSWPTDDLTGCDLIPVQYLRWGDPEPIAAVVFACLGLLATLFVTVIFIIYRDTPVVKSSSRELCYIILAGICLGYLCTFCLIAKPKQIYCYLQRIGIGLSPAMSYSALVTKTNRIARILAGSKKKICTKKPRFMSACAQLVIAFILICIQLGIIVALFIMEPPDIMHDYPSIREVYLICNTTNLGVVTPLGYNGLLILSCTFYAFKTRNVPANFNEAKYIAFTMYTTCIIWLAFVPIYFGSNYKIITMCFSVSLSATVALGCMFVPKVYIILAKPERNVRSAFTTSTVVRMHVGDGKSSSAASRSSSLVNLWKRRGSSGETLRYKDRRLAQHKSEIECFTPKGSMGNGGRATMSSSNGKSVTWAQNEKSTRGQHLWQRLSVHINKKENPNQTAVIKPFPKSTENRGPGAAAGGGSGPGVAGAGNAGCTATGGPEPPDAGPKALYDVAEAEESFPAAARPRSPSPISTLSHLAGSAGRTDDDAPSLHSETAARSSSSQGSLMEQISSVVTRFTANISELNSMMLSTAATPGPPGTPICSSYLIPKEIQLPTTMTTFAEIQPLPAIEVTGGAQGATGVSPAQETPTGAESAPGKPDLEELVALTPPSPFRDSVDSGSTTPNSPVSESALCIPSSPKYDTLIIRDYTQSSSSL
T2 sequence (Q13224 whole entry, one chain of several): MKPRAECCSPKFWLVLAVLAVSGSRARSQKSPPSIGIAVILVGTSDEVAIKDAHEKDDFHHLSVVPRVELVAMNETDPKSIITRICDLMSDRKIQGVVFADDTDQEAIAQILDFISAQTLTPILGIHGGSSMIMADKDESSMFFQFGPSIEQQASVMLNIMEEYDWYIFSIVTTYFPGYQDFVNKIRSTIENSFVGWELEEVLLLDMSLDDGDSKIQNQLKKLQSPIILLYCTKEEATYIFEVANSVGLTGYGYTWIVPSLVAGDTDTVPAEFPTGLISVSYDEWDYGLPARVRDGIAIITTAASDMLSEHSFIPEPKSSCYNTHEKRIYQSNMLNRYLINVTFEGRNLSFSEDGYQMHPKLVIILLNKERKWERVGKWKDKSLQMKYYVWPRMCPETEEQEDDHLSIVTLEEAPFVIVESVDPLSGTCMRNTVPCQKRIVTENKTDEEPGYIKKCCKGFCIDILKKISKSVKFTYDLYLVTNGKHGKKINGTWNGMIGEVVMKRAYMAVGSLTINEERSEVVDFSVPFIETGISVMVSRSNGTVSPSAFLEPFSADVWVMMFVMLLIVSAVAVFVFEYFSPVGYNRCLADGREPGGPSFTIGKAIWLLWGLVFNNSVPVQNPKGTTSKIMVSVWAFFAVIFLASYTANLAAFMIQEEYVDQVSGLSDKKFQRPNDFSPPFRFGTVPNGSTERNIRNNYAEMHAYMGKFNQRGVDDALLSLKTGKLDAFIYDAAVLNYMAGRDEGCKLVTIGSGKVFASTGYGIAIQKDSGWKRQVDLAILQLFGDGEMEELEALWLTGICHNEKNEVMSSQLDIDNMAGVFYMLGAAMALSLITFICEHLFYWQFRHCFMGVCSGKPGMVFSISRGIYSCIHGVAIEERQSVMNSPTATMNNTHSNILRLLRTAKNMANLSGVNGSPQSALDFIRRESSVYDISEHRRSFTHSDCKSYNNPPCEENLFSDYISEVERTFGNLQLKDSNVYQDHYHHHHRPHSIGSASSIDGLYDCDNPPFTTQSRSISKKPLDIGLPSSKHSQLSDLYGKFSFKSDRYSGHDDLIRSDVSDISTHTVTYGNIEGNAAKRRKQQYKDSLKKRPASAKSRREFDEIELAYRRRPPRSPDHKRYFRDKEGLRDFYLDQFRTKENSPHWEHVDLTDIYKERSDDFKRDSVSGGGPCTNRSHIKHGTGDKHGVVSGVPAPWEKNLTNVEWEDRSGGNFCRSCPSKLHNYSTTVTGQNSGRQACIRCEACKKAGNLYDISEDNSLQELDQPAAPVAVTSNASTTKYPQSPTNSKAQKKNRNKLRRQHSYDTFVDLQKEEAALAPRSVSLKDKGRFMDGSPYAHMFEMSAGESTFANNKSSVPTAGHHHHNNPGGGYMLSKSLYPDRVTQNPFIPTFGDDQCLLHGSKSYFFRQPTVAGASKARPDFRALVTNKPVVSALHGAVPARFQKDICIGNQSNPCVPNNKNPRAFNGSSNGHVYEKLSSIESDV
Metabotropic glutamate receptor 1, sequence (Q13255 whole entry): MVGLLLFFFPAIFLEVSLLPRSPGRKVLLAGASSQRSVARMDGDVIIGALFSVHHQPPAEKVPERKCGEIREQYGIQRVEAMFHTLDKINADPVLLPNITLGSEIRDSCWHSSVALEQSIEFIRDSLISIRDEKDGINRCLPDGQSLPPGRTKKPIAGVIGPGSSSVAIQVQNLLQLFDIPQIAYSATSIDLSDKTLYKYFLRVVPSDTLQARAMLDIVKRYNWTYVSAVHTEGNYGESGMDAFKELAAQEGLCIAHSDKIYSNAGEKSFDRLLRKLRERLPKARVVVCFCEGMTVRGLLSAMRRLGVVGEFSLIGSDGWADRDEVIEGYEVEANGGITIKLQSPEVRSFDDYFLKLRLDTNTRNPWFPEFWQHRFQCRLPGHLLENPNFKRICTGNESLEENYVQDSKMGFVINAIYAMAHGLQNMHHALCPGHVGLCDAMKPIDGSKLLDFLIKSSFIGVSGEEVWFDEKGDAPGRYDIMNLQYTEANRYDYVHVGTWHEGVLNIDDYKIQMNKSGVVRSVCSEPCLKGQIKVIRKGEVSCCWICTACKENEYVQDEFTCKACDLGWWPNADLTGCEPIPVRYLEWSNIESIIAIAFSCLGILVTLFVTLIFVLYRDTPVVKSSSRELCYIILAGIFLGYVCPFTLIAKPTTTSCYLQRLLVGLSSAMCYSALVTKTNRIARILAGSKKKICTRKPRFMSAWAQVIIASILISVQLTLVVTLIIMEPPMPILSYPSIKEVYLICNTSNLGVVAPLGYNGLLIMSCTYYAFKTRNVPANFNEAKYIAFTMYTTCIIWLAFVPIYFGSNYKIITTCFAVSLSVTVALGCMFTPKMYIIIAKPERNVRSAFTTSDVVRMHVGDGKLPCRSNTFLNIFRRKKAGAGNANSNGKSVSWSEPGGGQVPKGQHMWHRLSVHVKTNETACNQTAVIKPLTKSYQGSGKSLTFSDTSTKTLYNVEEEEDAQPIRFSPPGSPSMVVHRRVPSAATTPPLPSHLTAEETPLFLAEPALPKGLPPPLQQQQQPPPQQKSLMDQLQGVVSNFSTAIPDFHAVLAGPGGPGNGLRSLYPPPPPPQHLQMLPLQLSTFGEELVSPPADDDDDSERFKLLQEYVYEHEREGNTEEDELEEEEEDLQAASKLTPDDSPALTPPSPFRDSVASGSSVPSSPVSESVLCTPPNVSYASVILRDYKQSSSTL

logD [1]	Ki [2]	IC50 [3]	SMILES	further results
2.1	214 nM	122 nM	Cc1nc(C#Cc2ccncc2)cs1	
2.1			Cc1nc(C#Cc2cccnc2)cs1	concentration [4]: 1200 nM; concentration [5]: 1400 nM; IC50 [6]: > 100000 nM; IC50 [7]: 30000 nM; IC50 [8]: > 300000 nM; ED50 [9]: 1 mg/kg; concentration [10]: 1000 nM
3.3	6 nM	6 nM	Cc1nc(C#Cc2ccccc2)cs1	
1.9	48 nM	53 nM	Cc1nc(C#Cc2ccccn2)cs1	
3.5			Cc1cccc(C#Cc2ccccc2)n1	concentration [11]: 390 nM; concentration [5]: 830 nM; IC50 [6]: > 100000 nM; IC50 [12]: 8000 nM; IC50 [13]: 18000 nM; ED50 [9]: 5 mg/kg; concentration [10]: 210 nM
2.6	142 nM	97 nM	C(#Cc1cscn1)c1ccccc1	
2.6	32 nM	13 nM	Cc1csc(C#Cc2ccccc2)n1	
3.2	153 nM	81 nM	C(#Cc1nccs1)c1ccccc1	
